Measurements published in PMC9590589 (RSC Advances, 2022).

Legend:
Format in all cases: cell-based
[1] = system: MDA-MB231, Huh-7, KKU-100 and normal human dermal fibroblast (NHDF) cell lines; test: MTT cytotoxicity assay, all cell lines; conditions: 24 h, read-out: IC50 values against all the cell lines
Outline: (§1)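 Cells grown in DMEM/F12 with 10% FBS, penicillin (100 U mL−1) and streptomycin (100 μg mL−1) at 37 °C, 5% CO2, and passaged twice weekly by trypsinization. Seeded at 5 × 10^3 cells per well for 24 h, then exposed to a range of test compound concentrations for 24 h. MTT (5 mg mL−1 stock) added for 2 h, supernatant removed, formazan dissolved in DMSO, absorbance read at 540 nm, and IC50 calculated. Controls: doxorubicin (positive) and 0.75% DMSO (negative).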

[2] = MTT cytotoxicity assay, NHDF; conditions: human, normal human dermal fibroblasts (NHDF)
Outline: as §1

MDA-MB231 (breast) cells = test: MTT cytotoxicity assay, MDA-MB231; conditions: Homo sapiens, MDA-MB-231, 24 h, read-out: Cytotoxic activity, IC50, MDA-MB231
Outline: as §1

[3] = system: KKU-100 (cholangiocarcinoma) cells; test: MTT cytotoxicity assay, KKU-100; conditions: Homo sapiens, KKU100, 24 h, read-out: Cytotoxic activity, IC50, KKU-100
Outline: as §1

[4] = system: Huh-7 (hepatocellular carcinoma) cells; test: MTT cytotoxicity assay, Huh-7; conditions: Homo sapiens, Huh-7, 24 h, read-out: Cytotoxic activity, IC50, Huh-7
Outline: as §1

Structure (SMILES) | IC50 [1] [µM] | IC50 at 24 h [2] [µM] | IC50 (MDA-MB231 (breast) cells) [µM] | IC50 [3] [µM] | IC50 [4] [µM]
CC(C)=CCOc1ccc(-c2coc3cc(OCC=C(C)C)cc(O)c3c2=O)cc1 [Compound 9, 7,4′-di-O-prenylgenistein] | > 100 | > 100 | > 100 | > 100 | > 100
COc1cccc2c1C(=O)c1c(O)c3c(c(O)c1C2=O)C[C@@](O)(C(=O)CO)C[C@@H]3O[C@H]1C[C@H](N)[C@H](O)[C@H](C)O1 [Doxorubicin, reference compound] | – | 5 | – | 1.9 | –
